Reference: publication PMC8286641 (European Journal of Drug Metabolism and Pharmacokinetics, 2021)

Assays:
ENT1 [1] = target: T1, ENT1 (Homo sapiens, UniProt Q99808); experiment: Inhibition of ENT1-mediated [3H]-uridine uptake in HAP1 ENT2-KO cells; assay type: cell-based; conditions: 10 µM TKI; for % inhibition of ENT1 activity (mean ± SD): HAP1-ENT2 KO cells, [3H]-uridine uptake 5 min at 37 °C; for ENT1 inhibitor class / Effect on ENT1 activity (in words): HAP1 ENT2-KO cells
T1 sequence (Q99808 1-456): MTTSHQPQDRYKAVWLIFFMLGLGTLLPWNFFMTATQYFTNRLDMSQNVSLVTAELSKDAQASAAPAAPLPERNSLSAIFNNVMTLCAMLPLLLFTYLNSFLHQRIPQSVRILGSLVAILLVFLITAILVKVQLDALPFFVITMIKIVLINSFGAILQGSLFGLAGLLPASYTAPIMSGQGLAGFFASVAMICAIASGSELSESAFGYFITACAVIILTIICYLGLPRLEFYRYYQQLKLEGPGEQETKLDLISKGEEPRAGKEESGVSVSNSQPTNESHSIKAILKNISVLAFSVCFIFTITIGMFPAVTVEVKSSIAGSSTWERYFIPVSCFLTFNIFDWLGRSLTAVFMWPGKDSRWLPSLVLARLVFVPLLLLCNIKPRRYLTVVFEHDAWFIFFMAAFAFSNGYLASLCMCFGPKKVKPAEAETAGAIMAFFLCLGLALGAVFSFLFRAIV

ENT1 [2] = target: T1, ENT1; experiment: Prediction of in vivo ENT1 inhibition; conditions: predicted if Imax,u/IC50 ≥ 0.1
Outline: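 Unbound peak plasma level (Imax,u) was obtained from literature Cmax and unbound fraction and divided by in vitro ENT1 IC50. Inhibition was predicted when the ratio was ≥ 0.1, following FDA drug-interaction guidance.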

[3] = Maximum plasma concentration of TKIs; assay type: in vivo; conditions: from Cmax and fu
[4] = plasma; ref 43-47 (Reference column, one per TKI); cited from earlier work
ENT1/ENT2 = experiment: Lorlatinib accumulation assay in HAP1 wild-type, ENT1-KO and ENT2-KO cells; assay type: cell-based, human; conditions: 10 µM lorlatinib, ENT1-KO, ENT2-KO cells
Outline: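 HAP1 wild-type, ENT1-KO and ENT2-KO cells were grown in Iscove's modified Dulbecco's medium with 10% fetal calf serum and penicillin/streptomycin. Cells were exposed to 10 µM test compound for 5 min at 37 °C, without or with 0.1 µM (ENT1) or 100 µM (ENT1/ENT2) NBMPR. They were then washed twice in ice-cold PBS and lysed in distilled water. Lysates underwent acetonitrile extraction, and compound was quantified by LC–MS/MS (C18 column, ESI+).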

ENT2 = target: T2, ENT2 (Homo sapiens, UniProt Q14542); experiment: Prediction of in vivo ENT2 inhibition; conditions: Imax,u/IC50 greater than 0.1
T2 sequence (Q14542 1-456): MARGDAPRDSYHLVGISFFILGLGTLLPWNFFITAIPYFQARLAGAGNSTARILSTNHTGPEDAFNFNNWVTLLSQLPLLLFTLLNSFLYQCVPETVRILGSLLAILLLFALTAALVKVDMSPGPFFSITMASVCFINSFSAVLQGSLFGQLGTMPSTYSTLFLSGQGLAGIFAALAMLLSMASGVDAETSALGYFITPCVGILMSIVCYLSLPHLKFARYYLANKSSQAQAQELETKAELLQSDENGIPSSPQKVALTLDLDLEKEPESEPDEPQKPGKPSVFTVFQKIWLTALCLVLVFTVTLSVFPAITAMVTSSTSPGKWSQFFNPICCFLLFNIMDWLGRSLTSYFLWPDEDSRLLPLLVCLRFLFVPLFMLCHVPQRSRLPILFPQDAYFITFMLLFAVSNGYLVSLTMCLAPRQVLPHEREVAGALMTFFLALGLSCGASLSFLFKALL
Outline: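 Imax,u from literature Cmax and unbound fraction was divided by ENT2 IC50, using the FDA guidance threshold of 0.1. […] Uptake was counted by scintillation, normalised to protein, and fitted to a four-parameter logistic curve; three independent assays.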

% inhibition of ENT1 activity (mean ± SD) (ENT1 [1]) [%]	Compound	ENT1 inhibitor class (ENT1 [1])	also measured
25.0 ± 7.9	CCN1CCN(Cc2ccc(Nc3ncc(F)c(-c4cc(F)c5nc(C)n(C(C)C)c5c4)n3)nc2)CC1 [Abemaciclib, abemaciclib]	weak (decreased ENT1 activity by less than 35% and can thus be considered as weak ENT1 inhibitors)	–
42.6 ± 10.4	CC#CC(=O)N1CCC[C@H]1c1nc(-c2ccc(C(=O)Nc3ccccn3)cc2)c2c(N)nccn12 [Acalabrutinib, acalabrutinib]	moderate (inhibit ENT1 activity by more than 35% but less than 60%)	–
54.5 ± 2.4	CN(C)C/C=C/C(=O)Nc1cc2c(Nc3ccc(F)c(Cl)c3)ncnc2cc1O[C@H]1CCOC1 [Afatinib, afatinib]	moderate (inhibit ENT1 activity by more than 35% but less than 60%)	–
54.0 ± 4.9	CCc1cc2c(cc1N1CCC(N3CCOCC3)CC1)C(C)(C)c1[nH]c3cc(C#N)ccc3c1C2=O [Alectinib, alectinib]	moderate (inhibit ENT1 activity by more than 35% but less than 60%)	–
34.7 ± 2.7	C[C@@H](Oc1cc(-c2cnn(C3CCNCC3)c2)cnc1N)c1c(Cl)ccc(F)c1Cl [Crizotinib, crizotinib]	weak (decreased ENT1 activity by less than 35% and can thus be considered as weak ENT1 inhibitors)	Effect on ENT1 activity (in words) (ENT1 [1]): only modestly decrease ENT1 activity
43.9 ± 2.3	COc1cc2ncnc(Nc3ccc(F)c(Cl)c3)c2cc1NC(=O)/C=C/CN1CCCCC1 [Dacomitinib, dacomitinib]	moderate (inhibit ENT1 activity by more than 35% but less than 60%)	–
22.9 ± 5.2	CN1CCN(c2ccc(C(=O)Nc3n[nH]c4ccc(Cc5cc(F)cc(F)c5)cc34)c(NC3CCOCC3)c2)CC1 [Entrectinib, entrectinib]	–	–
21.9 ± 13.3	N#CCC1(n2cc(-c3ncnc4[nH]ccc34)cn2)CN(C2CCN(C(=O)c3ccnc(C(F)(F)F)c3F)CC2)C1 [Itacitinib, itacitinib]	weak (decreased ENT1 activity by less than 35% and can thus be considered as weak ENT1 inhibitors)	–
86.6 ± 6.4	C[C@H]1Oc2cc(cnc2N)-c2c(nn(C)c2C#N)CN(C)C(=O)c2ccc(F)cc21 [Lorlatinib, (10R)-7-amino-12-fluoro-2,10,16-trimethyl-15-oxo-10,15,16,17-tetrahydro-2H-8,4-(metheno)pyrazolo[4,3-h][2,5,11]-benzoxadiazacyclotetradecine-3-carbonitrile]	potent (inhibit ENT1 by more than 60%)	Cellular accumulation of lorlatinib (ENT1/ENT2; 5 min at 37 °C, without or with 0.1 or 100 µM NBMPR): similarly accumulate in HAP1 wild-type, ENT1-KO, and ENT2-KO cells; Substrate for ENT1/ENT2 (ENT1/ENT2; ± NBMPR): not a substrate for either ENT1 or ENT2; Predicted in vivo inhibition (in words) (ENT2): should also be clinically relevant; Predicted in vivo inhibition (ENT1 [2]): Yes; Imax,u (maximum unbound plasma concentration) [3]: 485 nM
61.0 ± 8.5	CCOc1cc2ncc(C#N)c(Nc3ccc(OCc4ccccn4)c(Cl)c3)c2cc1NC(=O)/C=C/CN(C)C [Neratinib, neratinib]	potent (inhibit ENT1 by more than 60%)	fu (unbound fraction) [4]: 0.01; Predicted in vivo inhibition (ENT1 [2]): No; Imax,u (maximum unbound plasma concentration) [3]: 1.46 nM
32.3 ± 11.3	C=CC(=O)Nc1cc(Nc2nccc(-c3cn(C)c4ccccc34)n2)c(OC)cc1N(C)CCN(C)C [Osimertinib, osimertinib]	weak (decreased ENT1 activity by less than 35% and can thus be considered as weak ENT1 inhibitors)	–
27.3 ± 10.9	CCCS(=O)(=O)Nc1ccc(F)c(C(=O)c2c[nH]c3ncc(-c4ccc(Cl)cc4)cc23)c1F [Vemurafenib, vemurafenib]	weak (decreased ENT1 activity by less than 35% and can thus be considered as weak ENT1 inhibitors)	–

More lines, now with the values behind:

Compound	% inhibition of ENT1 activity (mean ± SD) (ENT1 [1]) [%]	ENT1 inhibitor class (ENT1 [1])	also measured
COc1cc(N2CCC(N3CCN(C)CC3)CC2)ccc1Nc1ncc(Cl)c(Nc2ccccc2P(C)(C)=O)n1 [Brigatinib, brigatinib]	52.5 ± 11.1	moderate (inhibit ENT1 activity by more than 35% but less than 60%)	–
COc1cc2nccc(Oc3ccc(NC(=O)C4(C(=O)Nc5ccc(F)cc5)CC4)cc3)c2cc1OC [Cabozantinib, cabozantinib]	48.8 ± 2.5	moderate (inhibit ENT1 activity by more than 35% but less than 60%)	–
Cc1cc(Nc2ncc(Cl)c(Nc3ccccc3S(=O)(=O)C(C)C)n2)c(OC(C)C)cc1C1CCNCC1 [Ceritinib, ceritinib]	26.3 ± 1.7	weak (decreased ENT1 activity by less than 35% and can thus be considered as weak ENT1 inhibitors)	Effect on ENT1 activity (in words) (ENT1 [1]): only modestly decrease ENT1 activity
C=CC(=O)N1CCC[C@@H](n2nc(-c3ccc(Oc4ccccc4)cc3)c3c(N)ncnc32)C1 [Ibrutinib, ibrutinib]	72.7 ± 1.1	potent (inhibit ENT1 by more than 60%)	Predicted in vivo inhibition (ENT1 [2]): No; Imax,u (maximum unbound plasma concentration) [3]: 9.56 nM
COc1cc2nccc(Oc3ccc(NC(=O)NC4CC4)c(Cl)c3)c2cc1C(N)=O [Lenvatinib, lenvatinib]	63.1 ± 5.9	potent (inhibit ENT1 by more than 60%)	fu (unbound fraction) [4]: 0.016; Predicted in vivo inhibition (ENT1 [2]): No
COC(=O)c1ccc2c(c1)NC(=O)/C2=C(\Nc1ccc(N(C)C(=O)CN2CCN(C)CC2)cc1)c1ccccc1 [Nintedanib, nintedanib]	46.9 ± 9.6	–	–
C1=C/COCc2cc(ccc2OCCN2CCCC2)Nc2nccc(n2)-c2cccc(c2)COC/1 [Pacritinib, 11-(2-pyrrolidin-1-yl-ethoxy)-14,19-dioxa-5,7,26-triaza-tetracyclo[19.3.1.1(2,6).1(8,12)]heptacosa-1(25),2(26),3,5,8,10,12(27),16,21,23-decaene]	61.6 ± 8.1	potent (inhibit ENT1 by more than 60%)	fu (unbound fraction) [4]: 0.011; Predicted in vivo inhibition (ENT1 [2]): No; Imax,u (maximum unbound plasma concentration) [3]: 247.5 nM
CNC(=O)c1cc(Oc2ccc(NC(=O)Nc3ccc(Cl)c(C(F)(F)F)c3)c(F)c2)ccn1 [Regorafenib, regorafenib]	21.4 ± 2.7	–	–
CN(C)C(=O)c1cc2cnc(Nc3ccc(N4CCNCC4)cn3)nc2n1C1CCCC1 [Ribociclib, ribociclib]	17.8 ± 10.2	–	Effect on ENT1 activity (in words) (ENT1 [1]): failed to significantly alter ENT1 activity
C[C@@H]1CCN(C(=O)CC#N)C[C@@H]1N(C)c1ncnc2[nH]ccc12 [Tofacitinib, tofacitinib]	4.8 ± 8.3	–	Effect on ENT1 activity (in words) (ENT1 [1]): failed to significantly alter ENT1 activity
